The text below walks through data of ChEMBL document CHEMBL4673193, “Investigation of thiazolyl-benzothiophenamides as potential agents for African sleeping sickness” (RSC Med Chem, 2020).

A value given as a limit tells only on which side of the number the result lay.

The nature of series [1]: Selectivity index, ratio of IC50 for human HEK293 cells to IC50 for antitrypanosomal activity against Trypanosoma brucei brucei 427. Format: toxicity. Conditions: read-out: Ratio IC50.
The subject of series [2] is HEK293. The series is described as follows: Cytotoxicity against human HEK293 cells assessed as reduction in cell viability incubated for 48 hrs by resazurin dye based assay. In outline: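 HEK293 cells at 7.27×10⁴ cells/mL in DMEM with 10% FCS, preincubated 24 h at 37 °C/5% CO₂. Compounds serially diluted in DMEM, final 83.34 to 0.04 μM, 48 h. 0.49 mM resazurin solution in medium added, then 2 h at 37 °C plus 22 h at room temperature. Fluorescence read at 535/590 nm; IC50 calculated.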

For series [3], the system named is Trypanosoma brucei brucei. Nature of the series: Antitrypanosomal activity against Trypanosoma brucei brucei 427 assessed as parasite growth inhibition incubated for 48 hrs by resazurin dye based assay. Format: functional, organism-based. In a few lines: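 Log-phase T. b. brucei 427 at 1200 parasites/mL in HMI-9 with 10% FCS, preincubated 24 h at 37 °C/5% CO₂. Serial dilutions made in DMEM, final 83.34 to 0.04 μM, 48 h exposure. 0.49 mM resazurin solution added, then 2 h at 37 °C plus 22 h at room temperature. Fluorescence read at ex 535/em 590 nm; IC50 from concentration curves.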

Series [4] deals with HEK293. The series is described as follows: Cytotoxicity against human HEK293 cells assessed as reduction in cell viability at 83.3 uM incubated for 48 hrs by resazurin dye based assay relative to control. Conditions: hek293, 48 h.
For series [5], the system named is Trypanosoma brucei brucei. Nature of the series: Antitrypanosomal activity against Trypanosoma brucei brucei 427 assessed as parasite growth inhibition at 83.3 uM incubated for 48 hrs by resazurin dye based assay relative to control. Set-up: scale not given: the % may be the effect or the level left. Format: functional.
Series [6] has as its system HEK293. The series is described as follows: Cytotoxicity against human HEK293 cells assessed as reduction in cell viability at 79.4 uM incubated for 48 hrs by resazurin dye based assay relative to control. Conditions: hek293, 48 h.
The nature of series [7]: Selectivity index, ratio of IC50 for rat L6 cells to IC50 for antitrypanosomal activity against bloodstream form of Trypanosoma brucei rhodesiense STIB900. Format: toxicity. Conditions: read-out: Ratio IC50.
Series [8] is described as follows: Selectivity index, ratio of IC50 for antitrypanosomal activity against bloodstream form of Trypanosoma brucei rhodesiense STIB900 to IC50 for antitrypanosomal activity against Trypanosoma brucei brucei 427. Format: functional.
Series [9] relates to Trypanosoma brucei rhodesiense. Nature of the series: Antitrypanosomal activity against bloodstream form of Trypanosoma brucei rhodesiense STIB900 incubated for 70 hrs by Alamar blue dye-based fluorometric analysis. Format: functional, organism-based. Conditions: STIB900, 70 h.
In the next series the test system is L6. Nature of the series: Cytotoxicity against rat L6 cells assessed as reduction in cell viability after 70 hrs by Alamar blue dye-based fluorometric analysis. Conditions: L6, 70 h. In outline: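 Rat skeletal myoblast L6 cells, 4000 per well in RPMI 1640 with L-glutamine and 10% FBS. Eleven 3-fold dilutions from 100 to 0.002 μg/mL, 70 h. Wells checked by microscope, then Alamar Blue added for 2 h. Fluorescence read at 536/588 nm; IC50 by linear and 4-parameter logistic regression of dose-inhibition curves.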

The test system of series [10] is Trypanosoma brucei brucei. The series is described as follows: Antitrypanosomal activity against Trypanosoma brucei brucei 427 assessed as parasite growth inhibition at 79.4 uM incubated for 48 hrs by resazurin dye based assay relative to control. Set-up: scale not given: the % may be the effect or the level left. Format: functional.
The test system of series [11] is Trypanosoma brucei brucei. The series is described as follows: Antitrypanosomal activity against Trypanosoma brucei brucei 427 assessed as parasite growth inhibition at 41.7 uM incubated for 48 hrs by resazurin dye based assay relative to control. Set-up: scale not given: the % may be the effect or the level left. Format: functional.
The test system of series [12] is HEK293. The series is described as follows: Cytotoxicity against human HEK293 cells assessed as reduction in cell viability at 41.7 uM incubated for 48 hrs by resazurin dye based assay relative to control. Conditions: hek293, 48 h.
Setting [13] is: Homo sapiens, HEK293, 48 h, read-out: IC50.
The mark [14] stands for this setting: Trypanosoma brucei, 427, 48 h, read-out: IC50.

Turning to `CC1(C)CC(=O)c2sc(NC(=O)c3sc4ccccc4c3Cl)nc2C1`, in [1], the selectivity ratio was 14. For the same compound, the IC50 turned out to be 10.4 µM with HEK293 [2] (setting [13]) and 0.73 µM in [3] (setting [14]).
Take `C=CCN(C(=O)c1sc2ccccc2c1Cl)c1nc2c(s1)C(=O)CCC2`: the Activity (with HEK293 [4]; in series [5]) was under 50% in each case.
In the case of `COc1cccc(-c2c(C(=O)Nc3nc4c(s3)C(=O)CC(C)(C)C4)sc3ccccc23)c1`, the selectivity ratio in series [1] is over 38. Besides, in the series with HEK293 [4], the Activity was under 50%. Moreover, the IC50 in [3] (setting [14]) was 2.21 µM.
In the case of `CC1(C)CC(=O)c2sc(NC(=O)c3sc4cc(Br)ccc4c3Cl)nc2C1`, the selectivity ratio in series [1] is over 12. The IC50 in [3] (setting [14]) came to 6.53 µM. The Activity with HEK293 [6] is under 50%.
`COc1ccc2sc(C(=O)Nc3nc4c(s3)C(=O)CC(C)(C)C4)c(Cl)c2c1`: the selectivity ratio in series [1] was over 14. Also, the Activity with HEK293 [4] is on record as under 50%. For the same compound, the IC50 in series [3] (setting [14]) was determined as 5.86 µM.
For `CC1(C)CC(=O)c2sc(NC(=O)c3sc4ccccc4c3-c3cccc4ccccc34)nc2C1`, the Activity with HEK293 [4] turned out to be 52%; in series [5], 100%.
As for `O=C1CCCc2nc(NC(=O)c3sc4ccccc4c3Cl)sc21`, the results for the selectivity ratio in series [1] and in [7] were over 48 and 3, respectively. For the same compound, in series [8], the Ratio IC50 turned out to be 4. Moreover, the 50% inhibitory concentration (IC50) is 8.96 µM in series [9], 2.5 µM in series [3] (setting [14]) and 24.9 µM with L6. Moreover, in the series with HEK293 [4], the Activity is listed as under 50%.
As for `O=C1CCCc2nc(NC(=O)c3sc4ccccc4c3-c3ccccc3)sc21`, the Activity in the series with HEK293 [4] is reported as under 50%; in [5], 77%.
As for `O=C(Nc1nc2ccccc2s1)c1sc2ccccc2c1Cl`, the Activity (with HEK293 [4]; in series [5]) was under 50% throughout.
Consider `COc1ccc(-c2c(C(=O)Nc3nc4c(s3)C(=O)CCC4)sc3ccccc23)cc1`, for which, in [1], the selectivity ratio is over 12. Further, the Activity with HEK293 [4] is on record as 88%. The IC50 in series [3] (setting [14]) stood at 7.23 µM.
In the case of `N=C(N)c1ccc(OCCCCCOc2ccc(C(=N)N)cc2)cc1` [PENTAMIDINE], the selectivity ratio in [1] was found to be 307. In addition, the IC50 in [3] (setting [14]) turned out to be 0.00213 µM.
Consider `O=C1CCCc2nc(NC(=O)c3sc4ccccc4c3-c3cccc4ccccc34)sc21`, for which the selectivity ratio in series [1] is 1. Moreover, the IC50 was 4.63 µM with HEK293 [2] (setting [13]) and 6.38 µM in [3] (setting [14]).
As to `CC1(C)CC(=O)c2sc(NC(=O)c3cccs3)nc2C1`, the Activity in series [10] is given as 90%; with HEK293 [6], under 50%.
Consider `Cc1ccc2c(Cl)c(C(=O)Nc3nc4c(s3)C(=O)CCC4)sc2c1`, for which the selectivity ratio in series [1] is over 11. Moreover, the Activity with HEK293 [4] was under 50%. Also, the IC50 in series [3] (setting [14]) came to 7.77 µM.
The like results for `COc1ccc(-c2c(C(=O)Nc3nc4c(s3)C(=O)CC(C)(C)C4)sc3ccccc23)cc1` were, in that order, over 29, under 50% and 2.91 µM.
As to `CC1(C)CC(=O)c2sc(NC(=O)c3cc4ccccc4s3)nc2C1`, the selectivity ratio in series [1] is over 106; in series [7], 13. The results for the IC50 (in [9]; in series [3] (setting [14]); in the series with L6) were 5.04 µM, 0.75 µM and 65.4 µM, respectively. The Activity in the series with HEK293 [6] was under 50%.
For `O=C1CCCc2nc(NC(=O)c3sc4cc(Br)ccc4c3Cl)sc21`, the Activity is recorded as 78% in series [10] and under 50% in the series on HEK293 [6].
As to `O=C(Nc1nc2c(s1)C(=O)CCC2)c1cc2ccccc2s1`, the Activity in [10] is given as 97%; with HEK293 [6] it was under 50%.
`O=C1CCCc2nc(NC(=O)c3sc4ccccc4c3-c3ccc(C(F)(F)F)cc3)sc21`: the results for the Activity (in series [11]; in the series on HEK293 [4]) were 97% and 59%, respectively.
`CC1(C)CC(=O)c2sc(NC(=O)c3cc4cccc(-c5ccccc5)c4s3)nc2C1`: the selectivity ratio in series [1] was over 28. Also, in series [3] (setting [14]), the IC50 amounted to 2.79 µM. Moreover, the Activity in the series on HEK293 [6] is under 50%.
With `COc1cccc(-c2c(C(=O)Nc3nc4c(s3)C(=O)CCC4)sc3ccccc23)c1`, the selectivity ratio in series [1] was over 9. The Activity in the series on HEK293 [4] amounted to 88%. Also, in series [3] (setting [14]), the IC50 was found to be 9.39 µM.
For the compound `CC1(C)CC(=O)c2sc(NC(=O)c3sc4ccccc4c3-c3ccccc3)nc2C1`, the Activity with HEK293 [12] is listed as under 50%; in series [11], 93%.
For `CC1(C)CC(=O)c2sc(NC(=O)c3sc4ccccc4c3-c3ccc(C(F)(F)F)cc3)nc2C1`, the Activity (in the series with HEK293 [4]; in series [5]) was under 50% each time.
On to `COc1cc([C@@H]2c3cc4c(cc3[C@H](O)[C@H]3COC(=O)[C@H]23)OCO4)cc(OC)c1OC` [PODOFILOX], for which the IC50 with L6 stood at 0.011 µM.
In the case of `O=C(Nc1nc2c(s1)CCCC2)c1sc2ccccc2c1Cl`, the results for the Activity (with HEK293 [4]; in [5]) were under 50% and 89%, respectively.
`Nc1nc(N)nc(Nc2ccc([As]3SCC(CO)S3)cc2)n1` (stereo unspecified) [MELARSOPROL] showed an IC50 in [9] of 0.014 µM.
In the case of `CC1(C)CC(=O)c2sc(NC(=O)c3sc4c(Br)cccc4c3Cl)nc2C1`, the Activity in the series on HEK293 [12] is given as under 50%. The selectivity ratio in series [1] was over 130; in [7], 4. The half-maximal inhibitory concentration (IC50) stood at 7.13 µM in series [9], 0.32 µM in series [3] (setting [14]) and 25.2 µM with L6.
For `CC1(C)CC(=O)c2sc(NC(=O)c3nc4ccccc4s3)nc2C1`, the selectivity ratio was over 56 in series [1] and 3 in series [7]. Also, the concentration for half-maximal inhibition (IC50) in series [9] came out at 10.6 µM; in series [3] (setting [14]), 1.41 µM; with L6, 30.4 µM. Moreover, the Activity in the series on HEK293 [6] is under 50%.
Consider `COc1cccc2cc(C(=O)Nc3nc4c(s3)C(=O)CC(C)(C)C4)sc12`, for which the IC50 entry with HEK293 [2] (hek293) is “Nd(Insoluble)”; in series [9] it was 8.68 µM; in series [3] it was “Nd(Insoluble)”; with L6 it was 54.5 µM. The selectivity ratio in [7] amounted to 6.
For `O=C(Nc1nccs1)c1sc2ccccc2c1Cl`, the Activity in the series on HEK293 [4] was under 50%; in [5], 96%.
As to `Cc1ccc2c(Cl)c(C(=O)Nc3nc4c(s3)C(=O)CC(C)(C)C4)sc2c1`, the selectivity ratio in series [1] was over 37. The Activity with HEK293 [4] is under 50%. The IC50 in series [3] (setting [14]) turned out to be 2.27 µM.
